Assay outcomes deposited in PubChem BioAssay by several laboratories.
HNF4A DNA FP = change in binding of human HNF4 alpha to DNA; AID 1224865; P41235; 360,000 tested, 0.3% active; activity change, % at 10 µM; HNF4a-FITC DNA binding, fluorescence polarization, 1 h; in the data active = activity change above about 30%, passing the limit was not always enough
IDE act = boosts human insulin-degrading enzyme activity in HEK cells | P14735 | FAbeta-B cleavage, fluorescence polarization; 0% vehicle, 100% cell-free pure enzyme wells | activation, % at 5.96 µM | 340,000 tested, 0.073% active | AID 493087;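 active = activation above the mean of all tested compounds plus 3 SD, set per screening campaign, cut at about 17% in these data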
IDE inh = inhibits human insulin-degrading enzyme in HEK cells; 320,000 tested, 0.41% active; AID 434962; FAbetaB cleavage, fluorescence polarization; inhibition, % at 5.59 µM;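 active = percent inhibition above the average of all tested compounds plus 3 SD, set per screening campaign, cut at about 16% in these data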;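 note: IDE supplied by intact live HEK cells; FP after avidin binding of uncleaved biotin substrate so inhibition keeps polarization high; 0% = DMSO wells and 100% = 60 µM reference IDE inhibitor Ii1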
TPT1 inhibitor = blocks Candida albicans tRNA 2'-phosphotransferase; recombinant caTPT1, FP RNA substrate dephosphorylation; inhibition, % at 5 µM; 300,000 tested, 0.81% active;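 active = inhibition above the mean of all tested compounds plus 3 SD, set per screening campaign, cut at about 24% in these data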;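 note: plate controls were DMSO alone for no effect and ferristatin control at 100 nM for full effect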
Rpn11 block = inhibitors of human proteasome Rpn11 | AID 588493 | inhibition, % at 20 µM | human 26S proteasome, Ub4-pepOG fluorescence polarization; 20S core pre-blocked with epoxomicin | 360,000 tested, 0.59% active;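 active = inhibition at 20 µM, scaled to each plate's controls, above about 33%, limit read from the data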
Target sequence (O00487 whole entry, looked up): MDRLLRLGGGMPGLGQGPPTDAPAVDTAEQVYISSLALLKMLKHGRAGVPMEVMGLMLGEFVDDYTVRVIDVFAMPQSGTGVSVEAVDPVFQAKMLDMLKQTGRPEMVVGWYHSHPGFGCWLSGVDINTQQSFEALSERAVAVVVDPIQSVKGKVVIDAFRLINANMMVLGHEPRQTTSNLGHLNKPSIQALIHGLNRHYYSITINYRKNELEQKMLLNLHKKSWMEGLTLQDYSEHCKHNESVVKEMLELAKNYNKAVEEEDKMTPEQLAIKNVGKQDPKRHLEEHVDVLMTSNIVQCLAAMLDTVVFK
CSN deneddyl inh = blocks human CSN-mediated cullin deneddylation; inhibition, % at 12.5 µM; Purified CSN, SCF-Nedd8-OG deneddylation, fluorescence polarization; Q92905; AID 651999; 360,000 tested, 0.38% active;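 active = pattern-corrected inhibition above about 35%, with an unprinted fluorescence ratio check between 0.5 and 1.5, limit read from the data, passing the limit was not always enough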;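 note: 0% = enzyme with substrate and 100% = substrate without enzyme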
Target sequence (Q92905 whole entry, looked up, one chain of several): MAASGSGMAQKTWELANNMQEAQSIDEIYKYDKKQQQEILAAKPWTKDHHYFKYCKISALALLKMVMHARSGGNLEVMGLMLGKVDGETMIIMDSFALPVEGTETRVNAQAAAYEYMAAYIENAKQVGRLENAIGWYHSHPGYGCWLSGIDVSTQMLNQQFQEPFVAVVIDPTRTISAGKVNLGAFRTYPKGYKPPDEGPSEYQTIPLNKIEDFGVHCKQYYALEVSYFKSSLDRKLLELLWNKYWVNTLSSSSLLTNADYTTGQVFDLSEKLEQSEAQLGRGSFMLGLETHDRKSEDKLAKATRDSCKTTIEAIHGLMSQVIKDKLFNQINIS
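Test system: Human Csn5 produced in HEK293T cells | Compound: 12.5 µM single point | Times: 90 min, room temperature | Signal: Fluorescence polarization readout | Read-out basis: % inhibition of substrate cleavage by Csn5 | Controls: no-enzyme wells high, enzyme-with-substrate wells low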
IDE cell inh cf = cellular human IDE inhibition, confirmation; 1,200 tested, 51% active; AID 435028; shares compounds with IDE inh; inhibition, % at 5.59 µM; HEK cells, FAbetaB cleavage, fluorescence polarization;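 active = mean inhibition across triplicate wells above the cutoff set by the earlier primary insulin-degrading enzyme screen, cut at about 16% in these data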;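 note: 0% = DMSO wells and 100% = 60 µM reference IDE inhibitor Ii1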
HEK cytotox = counter-screen for IDE inhibitors: cytotoxicity in HEK cells. shares compounds with IDE inh. HEK293 cytotoxicity, ATP luminescence. inhibition, % at 5.59 µM. 1,200 tested, 28% active; in the data active = inhibition above about 22%;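 note: 0% = vehicle wells and 100% = reference cytotoxic drug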
FP fluor counter = fluorescent artifact in IDE inhibitor FP assay; shares compounds with IDE inh; FP counterscreen for fluorescent artifacts, IDE probe project; IC50, µM; 30 tested, under 10 active; AID 588718; call rule not given here
Starred values were filed as active, the others as inactive; nt = no result given. An excerpt weighted towards active compounds, which were near 1.7% of everything screened.

SMILES	HNF4A DNA FP	IDE act	IDE inh	TPT1 inhibitor	Rpn11 block	CSN deneddyl inh	IDE cell inh cf	HEK cytotox	others
Cn1c(SCC(=O)NCCc2ccc(S(N)(=O)=O)cc2)nc2ccccc2c1=O	0	-56	41*	-2	-13	4	9	8
CC(C)c1nnc(NC(=O)Cc2cccs2)s1	2	0	-4	-1	-3	2	nt	nt
CC(=O)NC(c1cccs1)c1cc([N+](=O)[O-])c2cccnc2c1O (stereo not given)	0	7	27*	4	40*	-1	6	27*
C=CC(=O)Nc1cccc(Oc2ccnc(Nc3ccc(N4CCN(C)CC4)cc3)n2)c1	23	0	nt	nt	29	7	nt	nt
Cn1ccc2c(N3c4ccccc4CCc4ccccc43)cc3c(c21)C1CCC3C1 (stereo not given)	5	nt	nt	nt	1	0	nt	nt
CC(C)c1ccc(NC(=O)CSc2nnc(CN3CCOCC3)n2C)cc1	-1	-27	17*	1	5	1	13	15
CCCOC(=O)c1ccc(Oc2coc3c(CN(CC)CC)c(O)ccc3c2=O)cc1	-1	-9	20*	3	-2	-2	6	11
Cc1ccc2[nH]c3c(N4CCOCC4)ncnc3c2c1	4	-11	29*	1	3	9	9	21
CCc1nnc(NC(=O)CSc2nc3c(c(=O)n2C)SC(C)C3)s1 (stereo not given)	1	-30	17*	4	2	0	11	5
c1ccc2c(c1)[nH]c1c(N3CCOCC3)ncnc12	2	-12	18*	-4	-9	4	8	20
COc1ccc(C(CC(=O)N2CCCC2)c2ccc(F)cc2)cc1 (stereo not given)	2	-6	17*	-1	0	0	10	10
Cn1c(/C(C#N)=C/c2cccc(O)c2)nc2ccccc21	-3	9	2	0	-1	2	nt	nt
COC(=O)Cc1c(OC)ccn(CCc2c[nH]c3ccccc23)c1=O	0	2	3	-2	-4	-2	nt	nt
COc1ccccc1C(=O)Nc1ccccc1SC(=O)c1ccccc1OC	0	-21	43*	2	-2	6	11	30*
COc1cc(NC(=O)Nc2nnc([C@H]3C[C@H](O)[C@@H](CO)O3)s2)cc(OC)c1	0	nt	nt	nt	-6	-4	nt	nt
CSc1ccccc1C(=O)OCC(=O)NC1CC1	-2	nt	nt	nt	1	-5	nt	nt
O=C(Nc1ccc(C(=O)OC[C@@H]2CCCN3CCCC[C@H]23)cc1)c1cccc(Br)c1	2	-14	32*	4	4	-2	6	10
O=C(O)c1cccc2c1C(=O)c1ccc(N3CCCC3)cc1S2(=O)=O	32	-7	3	nt	39	16	nt	nt
O=C(Nc1nc(-c2ccc(S(=O)(=O)N3CCOCC3)cc2)cs1)c1ccccc1	-1	-7	22*	6	3	-11	3	72*
CCCNC(=O)C1(C)CCCN(Cc2ccccc2N(C)C)C1 (stereo not given)	-2	nt	nt	nt	-3	-2	nt	nt
Cc1cccnc1C(NC(=O)C1CCN(CCCOc2ccccc2)CC1)c1ccc(F)cc1 (stereo not given)	4	nt	nt	nt	4	2	nt	nt
COc1ccc2nc3n(c(=O)c2c1)-c1ncccc1C(=O)NC3Cc1ccccc1 (stereo not given)	-3	nt	nt	nt	-3	-4	nt	nt
CC(=O)c1ccc(N2CCN(C(=O)/C=C/c3ccc(S(=O)(=O)N4CCOCC4)cc3)CC2)cc1	-3	0	4	2	-3	-8	nt	nt
COc1ccccc1/C=C1\SC(=S)N(CCC(=O)Nc2ccc(C(=O)O)c(O)c2)C1=O	-6	3	-5	0	10	6	nt	nt
COC(=O)c1cc(Sc2cccc(Cl)c2Cl)ccn1	0	-14	19*	-1	-2	-9	0	12
SMILES	HNF4A DNA FP	IDE act	IDE inh	TPT1 inhibitor	Rpn11 block	CSN deneddyl inh	IDE cell inh cf	HEK cytotox	others
COc1cccc2c1C(=O)C=C(C)C2=O	-2	-18	34*	-2	0	-2	72*	34*
COc1cccc(NC(=O)COC(=O)C2CCCCC2)c1	-1	3	-1	nt	-4	-2	nt	nt
COc1cc(/C=C/CN2CCC(C(=O)NC(c3ccc(F)cc3)c3ccc4ccccc4n3)CC2)ccc1OC(C)=O (stereo not given)	-3	nt	nt	nt	-12	-4	nt	nt
COc1cc2cc(C(=O)N/N=C/c3ccccc3Cl)[nH]c2cc1OC	-4	-12	17*	-2	-2	3	5	17
COc1cccc(C#CC2=CC(=O)CC(C)(C)C2)c1	0	nt	nt	nt	-2	3	nt	nt
Cc1c(C(=O)Nc2ccc(-c3nnc4n3CCCCC4)cc2)oc2c1ccc1ccccc12	-5	-12	23*	-2	20	-5	13	39*
CSc1nnc(N2C(=O)C(O)=C(C(=O)c3ccco3)C2c2cccc(Cl)c2)s1 (stereo not given)	-30	-6	29*	6	-58	-5	7	7
C[C@H]1CN([C@@H](C)CO)C(=O)CCCn2nncc2CO[C@@H]1CN(C)S(=O)(=O)c1ccc(Oc2ccccc2)nc1	1	nt	nt	nt	-10	5	nt	nt
CCOC(=O)C1CC2=C(CCCC2=O)N(Cc2ccccc2)C1=O (stereo not given)	1	-4	nt	nt	-3	-4	nt	nt
C=CCN1C(=O)/C(=C\c2ccc(OC(=O)c3ccco3)c(OC)c2)SC1=S	20	-77	32*	7	10	5	143*	11
Cc1ccccc1COc1ccc(/C(O)=C2/C(=O)C(=O)N(CCCn3ccnc3)C2c2ccco2)cc1 (stereo not given)	2	-19	18*	-1	12	5	11	13
Cc1ccc(NC(=O)Nc2ccnc(-c3cccnc3)n2)cc1	-2	-9	18*	0	-4	7	4	44*
COc1ccc2c(Cl)c(C(=O)N/N=C/c3ccc4c(c3)OCO4)sc2c1	-9	-2	-1	2	3	7	nt	nt
O=S(=O)(c1ccc(NC2CCCc3ccccc32)nc1)N1CCOCC1 (stereo not given)	3	-3	19*	1	7	1	7	12
Cc1cc(=O)oc2c3c(cc(OCC(=O)NCc4ccncc4)c12)OC(C)(C)CC3	2	-19	22*	-5	-6	2	13	24*
CCCNC(=O)N1C[C@H](O)COC[C@H]2O[C@@H](CC(=O)N[C@@H]3CCN(Cc4ccccc4)C3)CC[C@@H]21	4	nt	nt	nt	nt	-3	nt	nt
COc1ccc(/C=C2\SC(N)=NC2=O)cc1	1	7	nt	nt	-7	-2	nt	nt
O=C(O)Cn1c2c(c3ccccc31)CSc1ccc(Cl)cc1-2	1	-8	24*	0	-4	2	3	8
